Laboratory results taken from ChEMBL document CHEMBL3745596, “Chlorophenoxy aminoalkyl derivatives as histamine H(3)R ligands and antiseizure agents” (Bioorg Med Chem, 2016).
The source made the active and inactive calls.

Legend:
[1] = system: Mus musculus; assay: Protective index, ratio of TD50 for ip dosed CF1 albino mouse to ED50 for ip dosed CF1 albino mouse assessed as protection against maximal electroshock-induced seizure after 0.25 hrs; format: functional
[2] = system: Rattus norvegicus; assay: Anticonvulsant activity in ip dosed Sprague-Dawley rat assessed as protection against subcutaneous pentetrazole-induced seizure after 0.5 hrs; format: functional
[3] = system: Rattus norvegicus; assay: Protective index, ratio of TD50 for ip dosed Sprague-Dawley rat to ED50 for ip dosed Sprague-Dawley rat assessed as protection against maximal electroshock-induced seizure after 1 hr; format: functional
Method in brief: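 PI = TD50/ED50. Male CF-1 mice or male Sprague–Dawley rats given compound ip as 0.5% methylcellulose suspension. MES: 60 Hz corneal current, 50 mA mice or 150 mA rats, for […] after tetracaine eye drops; protection is abolition of hindlimb tonic extension.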

[4] = system: Mus musculus; assay: Anticonvulsant activity in CF1 albino mouse assessed as protection against subcutaneous pentetrazole-induced seizure at 30 mg/kg, ip after 4 hrs; format: functional, organism-based
Method in brief: (§1)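 Male CF-1 mice, ip in 0.5% methylcellulose; pentetrazole at CD97 (85 mg/kg) injected subcutaneously in a loose fold of neck skin. Observed 30 min; absence of even a threshold seizure (single clonic spasm lasting at least 5 s) counted as protection. Scored protected/tested, or ED50.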

[5] = system: Rattus norvegicus; assay: Anticonvulsant activity in Sprague-Dawley rat assessed as protection against maximal electroshock-induced seizure at 30 mg/kg, po; format: functional
[6] = system: Rattus norvegicus; assay: Anticonvulsant activity in Sprague-Dawley rat assessed as protection against maximal electroshock-induced seizure at 30 mg/kg, ip after 2 hrs; format: functional, organism-based
[7] = system: Mus musculus; assay: Anticonvulsant activity in ip dosed CF1 albino mouse assessed as protection against maximal electroshock-induced seizure after 0.25 hrs; format: functional
Method in brief: (§2)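 Male CF-1 mice dosed ip as suspension in 0.5% methylcellulose. Corneal electrodes deliver 60 Hz alternating current, 50 mA for […], after a drop of 0.5% tetracaine HCl in 0.9% NaCl per eye. Protection means abolition of hindlimb tonic extension; scored as protected/tested, or ED50 with 95% confidence interval.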

[8] = system: Mus musculus; assay: Anticonvulsant activity in CF1 albino mouse assessed as protection against maximal electroshock-induced seizure at 100 mg/kg, ip after 4 hrs; format: functional, organism-based; method in brief: as §2
[9] = system: Mus musculus; assay: Anticonvulsant activity in CF1 albino mouse assessed as protection against maximal electroshock-induced seizure at 10 mg/kg, ip after 0.5 hrs; format: functional, organism-based; method in brief: as §2
[10] = system: Mus musculus; assay: Neurotoxicity in CF1 albino mouse at 300 mg/kg, ip after 4 hrs by rotarod test; format: toxicity, organism-based; conditions: in vivo
Method in brief: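 Rotarod neurotoxicity in male albino CF-1 mice dosed ip with compound suspended in 0.5% methylcellulose. Animal placed on a 1 inch diameter knurled plastic rod rotating at 6 rpm. Neurotoxicity scored when the animal falls off three times within 1 min. Readout is number of animals toxic/number tested at the stated time after dosing. TD50 with 95% confidence interval from the quantitative study.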

[11] = system: Mus musculus; assay: Anticonvulsant activity in CF1 albino mouse assessed as protection against subcutaneous pentetrazole-induced seizure at 300 mg/kg, ip after 0.5 hrs; format: functional, organism-based; method in brief: as §1
[12] = system: Mus musculus; assay: Anticonvulsant activity in CF1 albino mouse assessed as protection against maximal electroshock-induced seizure at 30 mg/kg, ip after 0.5 hrs; format: functional, organism-based; method in brief: as §2

## CC1CCCN(CCCCCCCOc2ccc(Cl)cc2)C1.O=C(O)C(=O)O (configuration not stated)
[1]
  Ratio TD50/ED50: 3
[2]
  ED50: > 50 mg/kg
[3]
  Ratio TD50/ED50: 3.8
[4]
  Activity: inactive
[5]
  Activity: 25%
[6]
  Activity: Active
[7]
  ED50: 16.1 mg/kg
[8]
  Activity: Active
[9]
  Activity: inactive
[10]
  Activity: Non-toxic
[11]
  Activity: inactive
[12]
  Activity: Active
